Test results: ChEMBL document CHEMBL3098029, “Studies on the synthetic and structural aspects of benzosuberones bearing 2, 4-thiazolidenone moiety as potential anti-cancer agents” (Eur J Med Chem, 2014)

Columns and labels:
HEK293 = assay: Cytotoxicity against HEK293 cells by MTT assay; assay type: cell-based; conditions: Homo sapiens
Method in brief: (§1)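 Growth inhibition in 96-well plates, read by cell-mediated reduction of tetrazolium (MTT) to insoluble formazan, with doxorubicin as standard. Cell lines are A549 (alveolar adenocarcinoma, CCL-185), HeLa (cervical, CCL-2), MDA-MB-231 (breast, HTB26), MCF7 (breast, HTB22) and normal embryonic kidney HEK293. IC50 taken from plotted absorbance data, given as mean ± SD of three independent determinations.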

MCF7 = assay: Cytotoxicity against human MCF7 cells by MTT assay; assay type: functional, cell-based; method in brief: as §1
MDA-MB-231 = assay: Cytotoxicity against human MDA-MB-231 cells by MTT assay; assay type: functional, cell-based; method in brief: as §1
HeLa = assay: Cytotoxicity against human HeLa cells by MTT assay; assay type: functional, cell-based; method in brief: as §1
A549 = assay: Cytotoxicity against human A549 cells by MTT assay; assay type: functional, cell-based; method in brief: as §1

O=C(CN1C(=O)CSC1=O)c1ccc(Cl)cc1
IC50 (HEK293): 14 µM
IC50 (MCF7): > 100 µM
IC50 (MDA-MB-231): > 100 µM
IC50 (HeLa): > 100 µM
IC50 (A549): > 100 µM

Cc1ccc(C(=O)CN2C(=O)S/C(=C\C3=C(Cl)c4cc(C)c(C)cc4CCC3)C2=O)cc1
IC50 (HEK293): > 100 µM
IC50 (MCF7): 1.91 µM
IC50 (MDA-MB-231): 13.4 µM
IC50 (HeLa): > 100 µM
IC50 (A549): > 100 µM

O=C1NC(=O)/C(=C/C2=C(Cl)c3ccccc3CCC2)S1
IC50 (HEK293): > 100 µM
IC50 (MCF7): > 100 µM
IC50 (MDA-MB-231): > 100 µM
IC50 (HeLa): > 100 µM
IC50 (A549): > 100 µM

COc1cccc2c1C(=O)c1c(O)c3c(c(O)c1C2=O)C[C@@](O)(C(=O)CO)C[C@@H]3O[C@H]1C[C@H](N)[C@H](O)[C@H](C)O1 [DOXORUBICIN]
IC50 (HEK293): > 100 µM

COc1ccc(C(=O)CN2C(=O)CSC2=O)cc1
IC50 (HEK293): > 100 µM
IC50 (MCF7): > 100 µM
IC50 (MDA-MB-231): > 100 µM
IC50 (HeLa): > 100 µM
IC50 (A549): > 100 µM

O=C(CN1C(=O)CSC1=O)c1ccc(Br)cc1
IC50 (HEK293): > 100 µM
IC50 (MCF7): > 100 µM
IC50 (MDA-MB-231): > 100 µM
IC50 (HeLa): > 100 µM
IC50 (A549): 22.7 µM

O=C(CN1C(=O)S/C(=C\C2=C(Cl)c3ccccc3CCC2)C1=O)c1ccc(Cl)cc1
IC50 (HEK293): > 100 µM
IC50 (MCF7): > 100 µM
IC50 (MDA-MB-231): > 100 µM
IC50 (HeLa): > 100 µM
IC50 (A549): > 100 µM

COc1ccc(C(=O)CN2C(=O)S/C(=C\C3=C(Cl)c4ccccc4CCC3)C2=O)cc1
IC50 (HEK293): > 100 µM
IC50 (MCF7): 8.95 µM
IC50 (MDA-MB-231): > 100 µM
IC50 (HeLa): > 100 µM
IC50 (A549): 5.44 µM

Cc1ccc(C(=O)CN2C(=O)CSC2=O)cc1
IC50 (HEK293): > 100 µM
IC50 (MCF7): > 100 µM
IC50 (MDA-MB-231): > 100 µM
IC50 (HeLa): > 100 µM
IC50 (A549): 17 µM

Cc1cc2c(cc1C)C(Cl)=C(/C=C1\SC(=O)N(CC(=O)c3ccc(Cl)cc3)C1=O)CCC2
IC50 (HEK293): > 100 µM
IC50 (MCF7): 9.85 µM
IC50 (MDA-MB-231): > 100 µM
IC50 (HeLa): > 100 µM
IC50 (A549): 3.49 µM

O=C(CN1C(=O)S/C(=C\C2=C(Cl)c3ccccc3CCC2)C1=O)c1ccc(Br)cc1
IC50 (HEK293): > 100 µM
IC50 (MCF7): 51.7 µM
IC50 (MDA-MB-231): > 100 µM
IC50 (HeLa): > 100 µM
IC50 (A549): 5.75 µM

Cc1cc2c(cc1C)C(Cl)=C(/C=C1\SC(=O)NC1=O)CCC2
IC50 (HEK293): > 100 µM
IC50 (MCF7): > 100 µM
IC50 (MDA-MB-231): 5.79 µM
IC50 (HeLa): 5.89 µM
IC50 (A549): 5.39 µM

O=C(CN1C(=O)S/C(=C\C2=C(Cl)c3ccccc3CCC2)C1=O)c1ccccc1
IC50 (HEK293): > 100 µM
IC50 (MCF7): 5.31 µM
IC50 (MDA-MB-231): 13.3 µM
IC50 (HeLa): 2.98 µM
IC50 (A549): 4.89 µM

Cc1ccc(C(=O)CN2C(=O)S/C(=C\C3=C(Cl)c4ccccc4CCC3)C2=O)cc1
IC50 (HEK293): > 100 µM
IC50 (MCF7): > 100 µM
IC50 (MDA-MB-231): 5.84 µM
IC50 (HeLa): 7.89 µM
IC50 (A549): > 100 µM

Cc1cc2c(cc1C)C(Cl)=C(/C=C1\SC(=O)N(CC(=O)c3ccc(Br)cc3)C1=O)CCC2
IC50 (HEK293): > 100 µM
IC50 (MCF7): 36.8 µM
IC50 (MDA-MB-231): > 100 µM
IC50 (HeLa): > 100 µM
IC50 (A549): 9.69 µM

Cc1cc2c(cc1C)C(Cl)=C(/C=C1\SC(=O)N(CC(=O)c3ccccc3)C1=O)CCC2
IC50 (HEK293): > 100 µM
IC50 (MCF7): > 100 µM
IC50 (MDA-MB-231): > 100 µM
IC50 (HeLa): 7.89 µM
IC50 (A549): > 100 µM

COc1ccc(C(=O)CN2C(=O)S/C(=C\C3=C(Cl)c4cc(C)c(C)cc4CCC3)C2=O)cc1
IC50 (HEK293): > 100 µM
IC50 (MCF7): > 100 µM
IC50 (MDA-MB-231): 7.89 µM
IC50 (HeLa): 17.9 µM
IC50 (A549): > 100 µM

O=C(CN1C(=O)CSC1=O)c1ccccc1
IC50 (HEK293): > 100 µM
IC50 (MCF7): > 100 µM
IC50 (MDA-MB-231): > 100 µM
IC50 (HeLa): > 100 µM
IC50 (A549): 14.1 µM
